Measurements pooled from the literature.
Each line is one published result; the experiments were not run side by side.
HTR6: 5-hydroxytryptamine receptor 6 (HTR6, Homo sapiens, UniProt P50406)
SIRT6: NAD-dependent protein deacylase sirtuin-6 (SIRT6, Homo sapiens, UniProt Q8N6T7)
PTAFR: Platelet-activating factor receptor (PTAFR, Homo sapiens, UniProt P25105)
Adra1a: Alpha-1A adrenergic receptor (Adra1a, Rattus norvegicus, UniProt P43140)
Plasmepsin II: Plasmepsin II (Plasmodium falciparum, UniProt P46925)
HTR7: 5-hydroxytryptamine receptor 7 (HTR7, Homo sapiens, UniProt P34969)

| Structure (SMILES) | target | test | system | setting | inhibition [%] |
| --- | --- | --- | --- | --- | --- |
| CN(C)C1CCN(CC#Cc2nn(C3CCCC3)c3nc(NCc4ccccc4)ncc23)C1 (stereo not drawn) | Mitogen-activated protein kinase 13 (MAPK13, Homo sapiens, UniProt O15264) | enzyme activity, inhibitor, FRET |  | 0.1 µM | 1 |
| Nc1ccc(-c2ccncc2)cc1NC(=O)N1CCCC1 | HTR6 | ligand displacement, radioligand |  | 10 µM | 16 |
| CCN(CC)CCNC(=O)C1CCN(c2ccc3nnc(-c4cccc(C)c4)n3n2)CC1 | Sodium channel protein type 5 subunit alpha (SCN5A, Homo sapiens, UniProt Q14524) | ion current, inhibitor, patch clamp | CHO | 10 µM | 9.9 |
| Cc1cccc(CONC(=O)c2ccc(C(N)=O)cc2)c1 | SIRT6 | enzyme activity, inhibitor, fluorescence |  | 100 µM | 84 |
| C/C(=C\C(=O)OCCCCCCCCC(=O)O)C[C@@H]1OC[C@H](C[C@@H]2O[C@H]2[C@@H](C)[C@H](C)O)[C@@H](O)[C@H]1O | C-C chemokine receptor type 5 (CCR5, Homo sapiens, UniProt P51681) | calcium signal, antagonist | U87/CD4/CCR5 | 100 µM | 96 |
| CN(Cc1ccc(NC(=O)C2=Cc3cc(-c4ccc(OCCCO)cc4)ccc3CCC2)cc1)C1CCOCC1 | C-C chemokine receptor type 2 (CCR2, Homo sapiens, UniProt P41597) | ligand displacement, radioligand |  | 1 µM, cell membranes | 51 |
| N#Cc1cc(Cn2c(N3CCCC3)nc3ccccc32)ccc1F | HTR6 | ligand displacement |  | 10 µM | 6.5 |
| CNC(=O)c1cc2c(Oc3ccc(NC(=O)C4(C(=O)Nc5ccc(F)cc5)CC4)cc3)ccnc2cc1OC | Angiopoietin-1 receptor (TEK, Homo sapiens, UniProt Q02763, R849W) | enzyme activity, inhibitor, radiometric |  | 1 µM | 99 |
| C1=CSC(=C2SC=CS2)S1 | Ubiquitin carboxyl-terminal hydrolase 14 (USP14, Homo sapiens, UniProt P54578) | enzyme activity, inhibitor |  | 17 µM | 54 |
| CCN(Cc1ccccc1C(F)(F)F)C(=O)C1CCN(S(=O)(=O)c2ccc3[nH]ncc3c2)CC1 | PTAFR | ligand displacement, radioligand |  | 10 µM | 7 |
| Ic1cccc2cnccc12 | Adra1a | ligand displacement, radioligand |  | 10 µM | 9 |
| Cc1ccc(Sc2ccc(CONC(=O)c3ccc(C(N)=O)cc3)cc2C(F)(F)F)cc1 | SIRT6 | enzyme activity, inhibitor, fluorescence |  | 100 µM | 98.6 |
| O=[N+]([O-])c1ccc(N2CCN(CCC(O)c3ccc(F)cc3)CC2)c(C(F)(F)F)c1 (stereo not drawn) | Plasmepsin II | enzyme activity, inhibitor |  | 5 µM | 0 |
| O=C(c1ccc(F)cc1)N(Cc1ccccc1)C1CCCCC1 | Adra1a | cell-free assay |  | 10 µM | -1 |
| O=[N+]([O-])c1ccc(N2CCCN(CCC(O)c3csc4ccc(F)cc34)CC2)c(C(F)(F)F)c1 (stereo not drawn) | Plasmepsin II | enzyme activity, inhibitor |  | 5 µM | 8 |
| CCN(CC)c1ccc(C2Nc3ccc(C(=O)c4ccccc4)cc3NC3=C2C(=O)CC(C)(C)C3)cc1 (stereo not drawn) | HTR6 | ligand displacement, radioligand |  | 10 µM | 30 |
| NC(=O)c1ccc(C(=O)NOCc2cccc3ccccc23)cc1 | SIRT6 | enzyme activity, inhibitor, fluorescence |  | 100 µM | 92.2 |
| O=[N+]([O-])c1ccc(N2CCC(NCCC(O)c3csc4ccc(F)cc34)CC2)c(C(F)(F)F)c1 (stereo not drawn) | Plasmepsin II | enzyme activity, inhibitor |  | 5 µM | 0 |
| CCCCCCOc1c(OC)cc2c3c1-c1cc4c(cc1CC3N(C)CC2c1ccccc1)OCO4 (stereo not drawn) | HTR7 | ligand displacement, radioligand |  | 10 µM | -14.6 |
| COC(=O)c1ccc(C(=O)NOCc2ccccc2)cc1 | SIRT6 | enzyme activity, inhibitor, fluorescence |  | 100 µM | 52.2 |
| O=C(Nc1ccc(S(=O)(=O)N2CCC(Cl)CC2)cc1)c1ccc([N+](=O)[O-])o1 | PTAFR | ligand displacement, radioligand |  | 10 µM | 39 |
| NC(=O)c1ccc(C(=O)NOCc2ccc(Sc3cccc(F)c3)c(C(F)(F)F)c2)cc1 | SIRT6 | enzyme activity, inhibitor, fluorescence |  | 100 µM | 97.6 |
| Cc1cnc(C(=O)NCCNC(=O)Cn2[nH]c(=O)c3ccccc3c2=O)cn1 | Poly [ADP-ribose] polymerase 2 (PARP2, Homo sapiens, UniProt Q9UGN5) | enzyme activity, inhibitor |  | 0.5 µM | ~50 |
| O=C(NO)c1ccc(C(=O)NOCc2ccc(C(F)(F)F)cc2)cc1 | SIRT6 | enzyme activity, inhibitor, fluorescence |  | 100 µM | 93.3 |
| O=C(NC1CCC1)[C@H](Cc1c[nH]c2ccccc12)NC(=O)[C@H](CCCCNC(=S)NCCc1nnn[nH]1)NS(=O)(=O)c1cccc(F)c1 | SIRT6 | enzyme activity, inhibitor |  | 10 µM | 6 |
| NCc1cccc(C(=O)NOCc2ccc(C(F)(F)F)cc2)c1 | SIRT6 | enzyme activity, inhibitor, fluorescence |  | 100 µM | 72.2 |
| CC1=NN(c2ccccc2)CC1 | NADPH oxidase 4 (NOX4, Homo sapiens, UniProt Q9NPH5) | enzyme activity, inhibitor, fluorescence |  | 100 µM, cell membranes | > 40 |
| NC(=O)c1ccc(C(=O)NOCc2ccc(Sc3ccccc3Cl)c(C(F)(F)F)c2)cc1 | SIRT6 | enzyme activity, inhibitor, fluorescence |  | 100 µM | 99.1 |
| O=C(c1ccc(Cl)cc1)N(Cc1ccccc1)C1CCCCC1 | HTR7 | ligand displacement, radioligand |  | 10 µM | 19.2 |
| CC/C(=N\NC(=O)NCc1cccc(O)c1)c1ccc(O)c(C)c1O | [Pyruvate dehydrogenase (acetyl-transferring)] kinase isozyme 4, mitochondrial (PDK4, Homo sapiens, UniProt Q16654) | enzyme activity, inhibitor |  | 0.1 µM | -2.1 |
